RGS4 block: human RGS4 inhibition | HEK293 M3R/RGS4 inducible, Fluo-4 calcium flux; hits give high values; triggered by carbachol at its EC20 | P49798 | actives 0.45% (n = 310,000) | B-score at 10 µM | AID 463165;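 active means B-score, a plate-corrected calcium signal, over three deviations above library mean, with baseline fluorescence within five deviations of library mean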;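 further: RGS4 expression induced by doxycycline in cells with stable M3 receptor; B-score is computed from the integrated fluorescence ratio over baseline after carbachol; higher B-score means a larger calcium signal and so more RGS4 inhibition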
Target sequence (P49798 whole entry, looked up): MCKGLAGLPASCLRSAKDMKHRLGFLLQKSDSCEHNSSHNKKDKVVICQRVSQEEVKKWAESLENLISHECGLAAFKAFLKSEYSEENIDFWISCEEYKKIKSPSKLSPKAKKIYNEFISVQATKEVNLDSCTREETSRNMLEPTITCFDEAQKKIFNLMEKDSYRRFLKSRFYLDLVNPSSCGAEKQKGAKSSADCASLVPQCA
MrgX1 agonist: human MrgX1 receptor agonism, primary screen; Q96LB2; MrgX1-HEK293 cells, Fluo-4 calcium fluorescence, agonist mode; hits give high values; actives 0.44% (n = 310,000); B-score at 10 µM;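 active means calcium response B-score plate-corrected fluorescence ratio at least 3 library SD, with starting fluorescence B-score inside 5 SD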
Target sequence (Q96LB2 whole entry, looked up): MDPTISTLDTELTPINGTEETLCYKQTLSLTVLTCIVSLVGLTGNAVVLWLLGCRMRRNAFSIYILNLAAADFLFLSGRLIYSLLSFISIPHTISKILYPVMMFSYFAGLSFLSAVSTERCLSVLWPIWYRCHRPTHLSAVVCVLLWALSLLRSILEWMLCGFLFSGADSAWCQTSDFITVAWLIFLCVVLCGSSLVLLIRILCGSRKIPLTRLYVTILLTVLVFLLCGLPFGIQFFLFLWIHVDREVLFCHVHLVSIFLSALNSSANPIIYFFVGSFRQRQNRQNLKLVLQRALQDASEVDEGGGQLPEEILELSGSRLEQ
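times = overnight plating, then 30 min 37 °C plus 30 min room-temperature dye loading | assay system = stable human MrgX1 HEK293 cell line | input = fifteen thousand cells per well | signal = kinetic calcium dye fluorescence, Fluo-4 NW | dosing = compound delivered in addition one of three | read-out = B-scored fluorescence response ratio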
MrgX1 antag: antagonists of human MrgX1 receptor | Q96LB2 | MRGX1-HEK293 calcium flux, Fluo-4, BAM8-22 antagonism; hits give low values | B-score at 10 µM | actives 1.3% (n = 310,000) | AID 588676;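 active means calcium-response B-score plate-corrected more than 3 library SD below zero, starting fluorescence within 5 deviations, no agonist response on first addition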;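 further: peak minus trough fluorescence over baseline after final BAM8-22 challenge near maximal dose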
RGS4 act: potentiators or activators of RGS4. HEK293 M3R/inducible RGS4, carbachol calcium flux Fluo4; hits give low values. B-score at 10 µM. actives 0.92% (n = 310,000). AID 463111;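 active means B-score of the integrated calcium signal more than 4 SD below the library mean, with starting fluorescence not abnormally high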;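 further: negative B-score means reduced calcium response which marks RGS4 activation or potentiation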
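Reagent: ECmax carbachol challenge; Test system: M3R-expressing HEK293 line, RGS4 induced by doxycycline; Schedule: overnight RGS4 induction, 30 min dye load 37 °C, 20 min compound RT; Detection: calcium dye Fluo4 fluorescence; Read-out: Agonist-evoked peak-minus-minimum fluorescence over baseline, integrated ratio, B score.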
MrgX1 allo act: allosterically activates human MrgX1 receptor signaling; MrgX1-HEK293, Fluo-4 calcium flux, FDSS; hits give high values; B-score at 10 µM; actives 0.63% (n = 310,000); AID 588675;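 active means plate-corrected calcium response at least 3 library SD above typical, normal starting fluorescence, not activating the receptor alone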;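 further: compound read alongside a low EC10 to EC30 dose of BAM8-22 agonist; peak minus trough fluorescence over baseline measured at the second addition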
MrgX1 ant reconf: reconfirmed antagonist of human MrgX1 receptor signaling | shares compounds with MrgX1 antag | MrgX1-HEK293, BAM8-22 calcium flux, Fluo-4; hits give low values | remaining BAM8-22 calcium response % of control (hits give low values), % at 10 µM | actives 19% (n = 2,300) | AID 602420;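 active means remaining agonist calcium response no higher than 100% minus 3 SD of agonist-only control wells, with starting fluorescence near control levels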;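 further: agonist BAM8-22 given at a near maximal EC90 to ECmax level; peak minus minimum fluorescence divided by baseline after agonist addition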
HEK293 Ca flux: activity in parental HEK293 cells lacking MrgX1. shares compounds with MrgX1 antag. Fluo-4 calcium fluorescence, FDSS. fluorescence ratio F(max-min)/F0 at 10 µM. actives 2% (n = 4,000). AID 624111;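 active means duplicate-averaged calcium fluorescence ratio at least three times the standard deviation of buffer wells, a nonspecific response in parental cells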
HEK293 Ca counter: activity in parental HEK293 cells without MrgX1; actives 0.4% (n = 4,000); AID 624114; shares compounds with MrgX1 antag; fluorescence ratio F(max-min)/F0 at 10 µM; parental HEK293 calcium flux, Fluo-4 fluorescence ratio; hits give high values;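 active means calcium fluorescence ratio, averaged over duplicates, at least 3 SD of the buffer-well ratio, meaning a nonspecific response in receptor-free cells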;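 further: untransfected parental HEK293 lacking MrgX1 used as counterscreen for MrgX1 allosteric activators; fluorescence change taken during the second addition on a kinetic imager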
HEK293 Ca cntr2: counter-screen for MrgX1 activators: effect in parental HEK293 cells; actives 8.7% (n = 4,000); AID 624115; fluorescence ratio F(max-min)/F0 at 10 µM; shares compounds with MrgX1 antag; Fluo-4 calcium fluorescence (FDSS); hits give high values;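 active means calcium fluorescence ratio at least three times the spread of buffer wells, meaning a non-specific response in parental cells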
* hit, by the source's call; i = inactive; nt = no result shown. Shown are actives, neighbours in structure and some others; about 3.5% of the full set was active somewhere.

SMILES	RGS4 block	MrgX1 agonist	MrgX1 antag	RGS4 act	MrgX1 allo act	MrgX1 ant reconf	HEK293 Ca flux	HEK293 Ca counter	HEK293 Ca cntr2
CCSc1nsc(NC(=O)Nc2cccc(F)c2)n1	i	i	-7.37*	i	i	78.0%*	i	i	i
CC1(C)CC(NC(=O)c2cc(S(=O)(=O)N3CCCCC3)ccc2Cl)CC(C)(C)N1	i	i	i	i	i	nt	nt	nt	nt
Cc1ccccc1CNC(=O)C1CCC(=O)N(C2CCCCCC2)C1 (configuration not stated)	i	i	i	i	i	nt	nt	nt	nt
CCOc1ccc(CCNC(=O)COC(=O)c2ccc(S(C)(=O)=O)cc2)cc1OCC	i	i	i	i	i	nt	nt	nt	nt
COc1ccccc1NC(=O)c1ccc2nc(C)c(C)nc2c1	i	i	-8.11*	i	i	i	i	i	i
c1cc2c3c(cccc3c1)NC1(CCCCCC1)N2	i	i	i	i	i	nt	nt	nt	nt
N#CC1(NC(=O)COC(=O)c2nc(Cl)c(Cl)c(N)c2Cl)CCCCC1	i	i	i	i	i	nt	nt	nt	nt
COc1ccc(CCN(C)C(=O)C2CCN(C(=O)Nc3ccccc3)CC2)cc1OC	i	i	i	i	i	nt	nt	nt	nt
COc1cc(NC(=O)CN2C(=O)C(C)N(c3ccc(C)cc3)C2=O)cc(OC)c1 (configuration not stated)	i	i	-6.46*	i	i	i	i	i	i
O=C(Cc1c(F)cccc1Cl)Nc1ccon1	i	i	-6.49*	i	i	i	i	i	i
Cc1ccc(C2=NC(C)(C)N=C2SCC(=O)Nc2ccc(Cl)cc2)cc1	i	i	-5.67*	i	i	i	i	i	i
O=[N+]([O-])c1c(Nc2cccc(O)c2)cc(Cl)c2nonc12	i	i	-11*	i	i	i	i	i	i
CCOC(=O)c1ccc(NS(=O)(=O)c2c(N)n(C)c(=O)n(C)c2=O)cc1	i	i	i	i	i	nt	nt	nt	nt
CC(Oc1ccc(Cl)cc1Cl)C(=O)NNC(=O)c1ccncc1 (configuration not stated)	i	i	i	i	i	nt	nt	nt	nt
Cc1c(Cl)c([N+](=O)[O-])nn1CCCC(=O)Nc1c(Cl)cccc1Cl	i	i	i	i	i	nt	nt	nt	nt
O=C(N/N=C\c1cc(Br)c(Br)o1)c1cncc(Br)c1	i	i	i	i	i	nt	nt	nt	nt
O=C1CC(C(=O)O)C2(CCCC2)O1 (configuration not stated)	i	i	-5.19*	i	i	i	i	i	i
Cc1ccc(F)cc1CNC(=O)C1CCC(=O)N(CC2CCCCC2)C1 (configuration not stated)	i	i	i	i	i	nt	nt	nt	nt
CCOC(=O)c1ccc(CNCc2ccc(Br)cc2)cc1	i	i	i	i	i	nt	nt	nt	nt
O=[N+]([O-])c1ccc(N2CCOCC2)cc1O	i	i	i	i	i	nt	nt	nt	nt
COCCn1c(-c2ccccc2)cnc1SCC(=O)Nc1cccc2ccccc12	i	i	i	i	i	nt	nt	nt	nt
O=C(O)c1ccc2c(c1)N(Cc1ccccc1)C(=O)c1ccccc1S2	i	i	i	i	i	nt	nt	nt	nt
COCCN=C1Sc2nc3ccc(C)cc3cc2CN1Cc1ccco1	i	i	-5.43*	i	i	i	i	i	i
Cc1ccccc1-n1nc(-c2cccnc2)cc1C(=O)NN	i	i	i	i	i	nt	nt	nt	nt
Cc1ccc(SCCC(=O)OC(C(=O)NC(N)=O)C(C)C)cc1 (configuration not stated)	i	i	i	i	i	nt	nt	nt	nt
SMILES	RGS4 block	MrgX1 agonist	MrgX1 antag	RGS4 act	MrgX1 allo act	MrgX1 ant reconf	HEK293 Ca flux	HEK293 Ca counter	HEK293 Ca cntr2
CCC(CC)c1nnc(NC(=O)c2ccc(N3CCCC3=O)cc2)s1	i	i	-4.93*	i	i	i	i	i	i
COc1cccc(C2=CC(c3ccccc3)n3nnnc3N2)c1 (configuration not stated)	i	i	-5.57*	i	i	i	i	i	i
Cc1ccccc1NS(=O)(=O)c1ccc2[nH]c(=O)[nH]c2c1	i	i	-5.6*	i	i	i	i	i	i
COCc1nc(-c2ccc(-c3ccc(OC)cc3)nc2OC)no1	i	i	-11.5*	i	i	i	i	i	i
Cc1ccc(Cl)cc1NC(=O)[C@@H]1CCC(=O)N1C1OC(=O)c2ccccc21 (some centres not stated)	i	i	-9.92*	i	i	84.3%*	i	i	i
Cc1cc(NC(=O)c2ccc(N3C(=O)CCC3=O)cc2)no1	i	i	-5.27*	i	i	i	i	i	i
O=C(C1CCCCC1)N1CCN(c2ccnc3cc(Cl)ccc23)CC1	i	i	-11.9*	i	i	i	i	i	i
O=C(O)Cn1nnc(-c2ccc(OCc3ccccc3)cc2)n1	i	i	i	i	i	nt	nt	nt	nt
CCc1ccc(-c2cc(C(=O)NCc3ccccn3)c3ccccc3n2)cc1	i	i	-5.33*	i	i	77.4%*	i	i	i

Source: PubChem BioAssay (Johns Hopkins Ion Channel Center)
